In ChEMBL document CHEMBL4219240, “Syntheses and structure-activity relationships on antibacterial and anti-ulcerative colitis properties of quaternary 13-substituted palmatines and 8-oxo-13-substituted dihydropalmatines” (Bioorg Med Chem, 2018):
Values after ≈ are worked out from the molar mass of the structure shown. Active and inactive are the calls of the source. No cut-off for these calls is given here.

Assays:
Candida albicans = assay: Antifungal activity against Candida albicans CMCC (F) 98001 after 24 hrs by twofold microdilution broth method; format: functional; details: CMCC (F) 98001, 24 h
Method in brief: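 Strain CMCC(F) 98001 grown in Sabouraud dextrose broth at 25 °C; inoculum diluted in SDB to 10^6 CFU. Compounds from 20,000 µg/ml DMSO stocks, twofold serial dilution across ten wells, with medium-only and organism-only controls. Incubated 24 h. MIC read by eye as the lowest concentration with no visible growth. Three replicates.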

[1] = Induction of XBP1 promoter DNA activation in rat IEC-6 cells after 48 hrs by dual luciferase reporter gene assay; format: cell-based; details: IEC-6, 48 h
Escherichia coli = assay: Antibacterial activity against clinical isolate of Escherichia coli after 24 hrs by twofold microdilution broth method; format: functional
Method in brief: (§1)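 Clinical isolates grown in Mueller-Hinton broth at 37 °C; inoculum diluted in MHB to 10^6 CFU. Compounds from 20,000 µg/ml DMSO stocks, twofold serial dilution across ten wells, with medium-only and organism-only controls. Incubated 24 h in ambient air. MIC taken as the lowest concentration with no visible growth by eye. Three replicates.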

Staphylococcus aureus = assay: Antibacterial activity against clinical isolate of Staphylococcus aureus after 24 hrs by twofold microdilution broth method; format: functional; method in brief: as §1
IEC-6 = assay: Induction of XBP1 promoter DNA activation in rat IEC-6 cells at 10 uM after 48 hrs by dual luciferase reporter gene assay relative to control; format: cell-based
[2] = Cytotoxicity against rat IEC-6 cells assessed as cell survival at 10 uM after 72 hrs by MTT assay relative to control; format: cell-based; details: read-out: Survival
Method in brief: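 IEC-6 intestinal epithelial cells were exposed to each compound at a fixed 10 µM for 72 h alongside an untreated blank control. Viability was read by MTT reduction and expressed as survival rate (SR). Compounds with SR between 70% and 100% were classed as noncytotoxic or hypocytotoxic.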

Mus musculus [3] = assay: Antiulcerogenic activity in DSS-induced acute ulcerative colitis C57BL/6J mouse model assessed as recovery of polar arrangement of IEC cells at 150 mg/kg, po qd administered for 7 days by microscopic analysis; format: functional, organism-based
Method in brief: (§2)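 Colitis induced by DSS in C57BL/6J mice. Agents given orally each day: test agents at 150 mg/kg as a suspension in 0.5% CMC-Na; sulfasalazine at 500 mg/kg. At study end, colon tissue was H&E stained and examined by light microscopy at ×100 for mucosal structure, epithelial cell arrangement, crypt damage, inflammatory infiltration and ulceration.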

Mus musculus [4] = assay: Inhibition of DSS-induced acute ulcerative colitis C57BL/6J mouse model at 150 mg/kg, po qd administered for 7 days relative to control; format: functional; details: 168 h
Mus musculus [5] = assay: Antiulcerogenic activity in DSS-induced acute ulcerative colitis C57BL/6J mouse model assessed as regular arrangement of IEC cells at 150 mg/kg, po qd administered for 7 days by microscopic analysis; format: functional, organism-based; method in brief: as §2
Mus musculus [6] = assay: Antiulcerogenic activity in DSS-induced acute ulcerative colitis C57BL/6J mouse model assessed as colon macroscopic damage index at 150 mg/kg, po qd administered for 7 days (reference value: 4.13 +/- 0.78); format: functional
Mus musculus [7] = assay: Antiulcerogenic activity in DSS-induced acute ulcerative colitis C57BL/6J mouse model assessed as decrease in body weight at 150 mg/kg, po qd administered for 7 days (reference value: 23.96%); format: functional; design: scale not given: the % may be the effect or the level left
Mus musculus [8] = assay: Antiulcerogenic activity in DSS-induced acute ulcerative colitis C57BL/6J mouse model assessed as colon contracture at 150 mg/kg, po qd administered for 7 days (reference value: 41.87%); format: functional
Mus musculus [9] = assay: Antiulcerogenic activity in DSS-induced acute ulcerative colitis C57BL/6J mouse model assessed as disappearance of inflammatory edema at 500 mg/kg, po qd administered for 7 days by microscopic analysis; format: functional, organism-based; method in brief: as §2
Mus musculus [10] = assay: Inhibition of DSS-induced acute ulcerative colitis C57BL/6J mouse model at 500 mg/kg, po qd administered for 7 days relative to control; format: functional; details: 168 h
Mus musculus [11] = assay: Antiulcerogenic activity in DSS-induced acute ulcerative colitis C57BL/6J mouse model assessed as decrease in body weight at 500 mg/kg, po qd administered for 7 days (reference value: 23.96%); format: functional; design: scale not given: the % may be the effect or the level left
Mus musculus [12] = assay: Antiulcerogenic activity in DSS-induced acute ulcerative colitis C57BL/6J mouse model assessed as colon macroscopic damage index at 500 mg/kg, po qd administered for 7 days (reference value: 4.13 +/- 0.78); format: functional
Mus musculus [13] = assay: Antiulcerogenic activity in DSS-induced acute ulcerative colitis C57BL/6J mouse model assessed as colon contracture at 500 mg/kg, po qd administered for 7 days (reference value: 41.87%); format: functional

Row | SMILES | MIC (Candida albicans) [µg/mL] | MIC (Escherichia coli) [µg/mL] | MIC (Staphylococcus aureus) [µg/mL] | viability at 72 h, 10 µM [2] [%] | further results
1 | CCCCCNC(=O)c1c2n(c(=O)c3c(OC)c(OC)ccc13)CCc1cc(OC)c(OC)cc1-2 | > 250 | > 250 | > 250 | 70 to 100 | EC50 [1]: 1000 nM; fold change (FC) (IEC-6): 1.21
2 | CCCCCC(=O)c1c2[n+](cc3c(OC)c(OC)ccc13)CCc1cc(OC)c(OC)cc1-2.[Cl-] | > 250 | 250 | 62.5 | 70 to 100 | 
3 | CCCCCCCCCNCc1c2n(c(=O)c3c(OC)c(OC)ccc13)CCc1cc(OC)c(OC)cc1-2 | 62.5 (≈ 120 µM) | > 250 | 15.6 (≈ 29.9 µM) | 70 to 100 | 
4 | CCCC(=O)c1c2[n+](cc3c(OC)c(OC)ccc13)CCc1cc(OC)c(OC)cc1-2.[Cl-] | > 250 | > 250 | 250 | 70 to 100 | EC50 [1]: 338 nM; fold change (FC) (IEC-6): 1.59
5 | CCCCCCNCc1c2n(c(=O)c3c(OC)c(OC)ccc13)CCc1cc(OC)c(OC)cc1-2 | > 250 | > 250 | 250 (≈ 520 µM) | 70 to 100 | 
6 | CCOC(=O)CCCCCc1c2[n+](cc3c(OC)c(OC)ccc13)CCc1cc(OC)c(OC)cc1-2.[Cl-] | > 250 | > 250 | 62.5 | 70 to 100 | 
7 | CCC(=O)c1c2[n+](cc3c(OC)c(OC)ccc13)CCc1cc(OC)c(OC)cc1-2.[Cl-] | > 250 | > 250 | > 250 | 70 to 100 | EC50 [1]: 301 nM; fold change (FC) (IEC-6): 1.01
8 | CCCNC(=O)c1c2n(c(=O)c3c(OC)c(OC)ccc13)CCc1cc(OC)c(OC)cc1-2 | > 250 | > 250 | > 250 | 70 to 100 | 
9 | COc1cc2c(cc1OC)-c1c(C(C)=O)c3ccc(OC)c(OC)c3c[n+]1CC2.[Cl-] | > 250 | > 250 | > 250 | 70 to 100 | 
10 | C[C@H]1COc2c(N3CCN(C)CC3)c(F)cc3c(=O)c(C(=O)O)cn1c23.C[C@H]1COc2c(N3CCN(C)CC3)c(F)cc3c(=O)c(C(=O)O)cn1c23.O [LEVOFLOXACIN] | > 250 | < 1.95 | < 1.95 |  | 
11 | CCOC(=O)CCCCCCCc1c2[n+](cc3c(OC)c(OC)ccc13)CCc1cc(OC)c(OC)cc1-2.[Cl-] | 62.5 | 250 | 7.81 | 70 to 100 | 
12 | CCOC(=O)c1c2[n+](cc3c(OC)c(OC)ccc13)CCc1cc(OC)c(OC)cc1-2.[Cl-] | > 250 | > 250 | > 250 | 70 to 100 | 
13 | CCCCNC(=O)c1c2n(c(=O)c3c(OC)c(OC)ccc13)CCc1cc(OC)c(OC)cc1-2 | > 250 | > 250 | > 250 | 70 to 100 | 
14 | COc1cc2c(cc1OC)-c1cc3ccc(OC)c(OC)c3c(=O)n1CC2 | > 250 | > 250 | > 250 | 70 to 100 | 
15 | CCCCCNCc1c2n(c(=O)c3c(OC)c(OC)ccc13)CCc1cc(OC)c(OC)cc1-2 | > 250 | > 250 | > 250 | 70 to 100 | 
16 | COc1cc2c(cc1OC)-c1c(C=O)c3ccc(OC)c(OC)c3c(=O)n1CC2 | > 250 | > 250 | > 250 | 70 to 100 | Activity (Mus musculus [3]): Active; inhibition in vivo at 150 mg/kg (Mus musculus [4]): 63.2%; EC50 [1]: 135 nM; Activity (Mus musculus [5]): Active; Activity_index (Mus musculus [6]): 2.25; Activity (Mus musculus [7]): 5.92%; Activity (Mus musculus [8]): 29.24%; fold change (FC) (IEC-6): 1.41

Row | SMILES | MIC (Candida albicans) [µg/mL] | MIC (Escherichia coli) [µg/mL] | MIC (Staphylococcus aureus) [µg/mL] | viability at 72 h, 10 µM [2] [%] | further results
17 | CCCCCCCCNCc1c2n(c(=O)c3c(OC)c(OC)ccc13)CCc1cc(OC)c(OC)cc1-2 | 250 (≈ 491 µM) | > 250 | 31.2 (≈ 61.4 µM) | 70 to 100 | 
18 | CCOC(=O)Cc1c2[n+](cc3c(OC)c(OC)ccc13)CCc1cc(OC)c(OC)cc1-2.[Cl-] | > 250 | > 250 | 250 | 70 to 100 | 
19 | CCOC(=O)CCCCc1c2[n+](cc3c(OC)c(OC)ccc13)CCc1cc(OC)c(OC)cc1-2.[Cl-] | > 250 | > 250 | 125 | 70 to 100 | 
20 | CCCNCc1c2n(c(=O)c3c(OC)c(OC)ccc13)CCc1cc(OC)c(OC)cc1-2 | > 250 | > 250 | > 250 | 70 to 100 | 
21 | CCCCC(=O)c1c2[n+](cc3c(OC)c(OC)ccc13)CCc1cc(OC)c(OC)cc1-2.[Cl-] | > 250 | > 250 | 125 | 70 to 100 | EC50 [1]: 340 nM; fold change (FC) (IEC-6): 1.29
22 | CCCCCCCNCc1c2n(c(=O)c3c(OC)c(OC)ccc13)CCc1cc(OC)c(OC)cc1-2 | > 250 | > 250 | 125 (≈ 253 µM) | 70 to 100 | 
23 | O=C(O)c1cc(/N=N/c2ccc(S(=O)(=O)Nc3ccccn3)cc2)ccc1O [SULFASALAZINE] |  |  |  |  | Activity (Mus musculus [9]): Active; inhibition in vivo at 500 mg/kg (Mus musculus [10]): 55.2%; Activity (Mus musculus [11]): 6.01%; Activity_index (Mus musculus [12]): 3.13; Activity (Mus musculus [13]): 28.22%
24 | CCOC(=O)CCCCCCc1c2[n+](cc3c(OC)c(OC)ccc13)CCc1cc(OC)c(OC)cc1-2.[Cl-] | 125 | > 250 | 15.6 | 70 to 100 | 
25 | COc1cc2c(cc1OC)-c1c(C=O)c3ccc(OC)c(O)c3c(=O)n1CC2 | > 250 | > 250 | > 250 | 70 to 100 | 
26 | COc1cc2c(cc1OC)-c1c(C(=O)NC3CC3)c3ccc(OC)c(OC)c3c(=O)n1CC2 | > 250 | > 250 | > 250 | 70 to 100 | EC50 [1]: 1000 nM; fold change (FC) (IEC-6): 1.36
27 | COc1cc2c(cc1OC)-c1c(C(=O)NCc3ccccc3)c3ccc(OC)c(OC)c3c(=O)n1CC2 | > 250 | > 250 | > 250 | 70 to 100 | EC50 [1]: 834 nM; fold change (FC) (IEC-6): 1.2
28 | CCCCNCc1c2n(c(=O)c3c(OC)c(OC)ccc13)CCc1cc(OC)c(OC)cc1-2 | > 250 | > 250 | > 250 | 70 to 100 | 
29 | COc1cc2c(cc1OC)-c1c(C(=O)O)c3ccc(OC)c(OC)c3c(=O)n1CC2 | > 250 | > 250 | > 250 | 70 to 100 | 
30 | CCOC(=O)CCCc1c2[n+](cc3c(OC)c(OC)ccc13)CCc1cc(OC)c(OC)cc1-2.[Cl-] | > 250 | > 250 | 125 | 70 to 100 | 
31 | COc1cc2c(cc1OC)-c1cc3ccc(OC)c(OC)c3c[n+]1CC2.[Cl-] [PALMATINE CHLORIDE] | > 250 | > 250 | 250 | 70 to 100 | 
